High-throughput results: PubChem BioAssay, several laboratories
ANO1 activ: activators or potentiators of mouse TMEM16A chloride channel; Q8BHY3; HEK293 TMEM16A/YFP-H148Q/I152L, iodide quench fluorescence; stronger effect = lower value; B-score at 10 µM; hit rate 0.3% among 340,000; AID 623877;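 active = fluorescence-ratio B-score plate-corrected deviation score at least 3 library SD below zero, with starting fluorescence score within 5 deviations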;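 note: channel opened by trigger with iodide after compound preincubation; score built on the fluorescence ratio of max minus min over baseline; more negative score means more quench and so TMEM16A activation or potentiation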
Target sequence (Q8BHY3 whole entry, looked up): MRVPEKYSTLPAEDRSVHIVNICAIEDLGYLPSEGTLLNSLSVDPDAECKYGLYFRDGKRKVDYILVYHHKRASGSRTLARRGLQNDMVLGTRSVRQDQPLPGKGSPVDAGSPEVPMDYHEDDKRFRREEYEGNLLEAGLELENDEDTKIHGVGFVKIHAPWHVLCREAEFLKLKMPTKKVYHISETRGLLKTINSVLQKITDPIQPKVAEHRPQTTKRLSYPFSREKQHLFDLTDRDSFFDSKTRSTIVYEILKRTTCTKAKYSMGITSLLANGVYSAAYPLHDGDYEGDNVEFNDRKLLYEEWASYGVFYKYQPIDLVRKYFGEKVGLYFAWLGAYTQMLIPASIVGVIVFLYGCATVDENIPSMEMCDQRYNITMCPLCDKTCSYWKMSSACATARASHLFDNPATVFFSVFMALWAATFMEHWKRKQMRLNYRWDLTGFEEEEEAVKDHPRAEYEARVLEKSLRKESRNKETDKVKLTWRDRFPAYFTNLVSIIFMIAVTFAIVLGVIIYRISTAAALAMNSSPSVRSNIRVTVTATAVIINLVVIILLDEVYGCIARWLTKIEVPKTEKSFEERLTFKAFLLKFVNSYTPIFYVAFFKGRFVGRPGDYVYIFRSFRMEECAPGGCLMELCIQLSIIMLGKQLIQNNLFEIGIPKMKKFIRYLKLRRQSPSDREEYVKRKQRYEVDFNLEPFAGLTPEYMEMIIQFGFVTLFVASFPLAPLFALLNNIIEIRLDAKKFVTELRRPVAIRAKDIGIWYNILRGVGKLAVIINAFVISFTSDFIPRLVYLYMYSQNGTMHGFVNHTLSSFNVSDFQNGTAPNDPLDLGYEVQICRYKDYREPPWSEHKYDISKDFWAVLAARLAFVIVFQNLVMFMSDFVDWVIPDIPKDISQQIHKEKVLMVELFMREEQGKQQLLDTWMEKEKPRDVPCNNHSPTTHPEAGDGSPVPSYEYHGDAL
ANO1 block: blocks the mouse calcium-activated chloride channel TMEM16A; hit rate 1.2% among 310,000; HEK293 TMEM16A/YFP iodide influx fluorescence, ionomycin; normalized B-score (activity score, 25-100; higher = stronger inhibition) at 10 µM; AID 588511;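 active = ratio plate-corrected score three or more library SD toward inhibition, starting fluorescence score within five deviations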;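 note: score derived from kinetic fluorescence span divided by baseline fluorescence per well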
TAAR1 ag: human TAAR1 agonism; CHO RD-HGA16 TAAR1, Fluo-8 calcium fluorescence; vehicle wells 0%, saturating PEA agonist 100%; activation, % at 3 µM; hit rate 0.99% among 360,000; AID 624467;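 active = activation above the mean activation of all test compounds in the run plus 3 SD, cut at about 38% in these data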
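test system = CHO RD-HGA16 cells carrying human TAAR1 plus Gα16 | schedule = 17-24 h seeding, 75 min 37 °C dye, 30 min RT | compound dosing = 3 µM single concentration | control set = DMSO and PEA EC100 | replicates = n 1 | signal = Fluo-8 fluorescence, 5 s baseline then 140 s kinetic read | measure = percent activation vs PEA EC100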
CRFBP-R2 block: CRF-BP/CRF-R2 complex antagonism. HEK293 CRF-R2/CRF-BP, CRF-induced calcium fluorescence. inhibition, % at 11.8 µM. hit rate 0.59% among 350,000;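 active = inhibition of the ligand-induced calcium signal above about 50% at the single tested concentration, limit read from the data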
CRFR2-BP ag: agonists of human CRF-binding protein/CRF-R2 receptor complex; AID 588473; activation, % at 13.2 µM; HEK293 CRF-R2/CRF-BP, calcium dye fluorescence (FLIPR); percent of saturating CRF peptide response; hit rate 0.46% among 350,000;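 active = activation of at least 50%, plus an integration ratio under a set limit after plate pattern correction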;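 note: plate controls were neutral control wells without compound for no effect and CRF at EC100 for full effect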
TAAR1 antag: antagonists of human TAAR1. hit rate 1.5% among 360,000. CHO RD-HGA16 TAAR1, Fluo-8 calcium fluorescence, antagonist. inhibition, % at 3 µM. AID 624466;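 active = inhibition above a per-plate cutoff, the mean inhibition of test compounds on that plate plus 3 SD, cut at about 49% in these data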;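 note: 0% = DMSO plus EC80 beta-PEA response and 100% = DMSO alone without agonist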
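Test system: RD-HGA16 CHO cells with stable hTAAR1 and Gα16 / Probe or stimulus: EC80 β-phenethylamine stimulus / Times: seeding 17-24 h prior, 75-min 37 °C, 30-min RT dye loading / Detection: Fluo-8 calcium-sensitive fluorescence / Read-out basis: % inhibition scaled between DMSO and EC80 PEA controls / Repeats: singlicate, one well per test compound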
Starred values were filed as active, the others as inactive; i = inactive; / = no result given. An excerpt weighted towards active compounds, which were near 3.9% of everything screened.

SMILES	ANO1 activ	ANO1 block	TAAR1 ag	CRFBP-R2 block	CRFR2-BP ag	TAAR1 antag
Cc1cc(C)c2oc(C(=O)N3CCN(Cc4ccccc4)CC3)cc(=O)c2c1	i	i	3	1	0	-4
COc1cc(/C=C2\SC(=O)N(CC(=O)Nc3ccccc3F)C2=O)cc(Cl)c1O	i	i	36	-150	169*	8
C#CCOCCOCCOCCNc1nc(N2CCN(C(=O)[C@H](Cc3cc4ccccc4[nH]3)n3cc([C@@H](N)C(C)CC)nn3)CC2)nc(N2CCN(C(=O)[C@H](CCCCN)n3cc([C@@H](N)CO)nn3)CC2)n1 (some centres not stated)	/	i	/	/	/	/
CCCCCCSc1cccc(-c2nc3ccc(Cl)cn3c2NCCCC)c1	i	/	10	-4	0	6
O=C(NCc1ccccc1)c1onc(CSc2ccccc2)c1C(=O)NCC1CC1	i	i	14	-11	7	56*
CC(=O)N(c1ccccc1C)C1CCCC1	i	i	1	-5	0	-3
O=C(OCc1ccc2c(c1)OCO2)c1ccc(S(=O)(=O)N2CCCC2)cc1	i	i	5	114*	1	3
Oc1c(C=Nc2ccccc2Cl)[nH]c2ccccc12	-8.7*	i	1	-6	1	-6
Cc1c(CCC(=O)NCCCn2ccnc2)c(=O)oc2cc3oc4c(c3cc12)CCCC4	i	i	0	-8	-3	-39
CSCCC(NC(=O)c1ccccc1Br)C(=O)N1CCCCCCC1 (configuration not stated)	i	i	0	0	-1	-20
COC(=O)[C@]12CCCCC=C1N(Cc1ccc3c(c1)OCO3)C(=O)[C@H](CC(=O)N1CCC(c3ccccc3)CC1)C2	/	/	1	/	/	56*
CCCc1nc2ccccc2c(C(=O)OCC(=O)Nc2cccc(S(=O)(=O)N3CCOCC3)c2)c1CC	i	i	3	-11	10	52*
CCN1C(=O)CC(c2ccccc2)CC1=O	i	i	17	-1	1	1
O=C(NCC(c1cccs1)N1CCOCC1)c1ccccc1NS(=O)(=O)c1ccc(Cl)c([N+](=O)[O-])c1 (configuration not stated)	i	25*	9	42	20	-6
COc1ccc(NC(=O)CSCC(=O)NC2(C)CCS(=O)(=O)C2)cc1 (configuration not stated)	i	i	1	-2	-1	-9
COc1ccc(-c2cc(C(=O)Nc3ccc(C(N)=O)cc3)c3ccccc3n2)cc1OC	i	i	12	11	1	54*
CC(=O)Nc1ccc(OCC(O)Cn2c3ccccc3c3ccccc32)c(C)c1 (configuration not stated)	i	i	36	-25	6	65*
CCOC(=O)/C(=N\Nc1ccccc1Cl)N(C)C1CCCCC1	i	i	1	-1	-1	-11
CCN(CC)S(=O)(=O)c1cc(NC(=O)C2CCN(c3ncnc4sc(C)c(C)c34)CC2)ccc1Cl	i	i	5	2	3	65*
CN(Cc1ccccc1)C(=O)c1nc[nH]c1C(=O)N1CCc2ccccc2C1	i	/	5	-5	-2	11
O=C(Nc1ccc(-c2noc(-c3ccccc3F)n2)cc1)c1cccs1	i	i	3	-22	2	3
Cc1ccc(N=Nc2ccc(O)c(P(=O)(c3ccccc3)c3ccccc3)c2)cc1	i	i	-1	108*	-1	-21
Cc1cccc(C)c1NC(=O)COC(=O)c1c2c(nc3ccccc13)/C(=C\c1ccc3c(c1)OCO3)CCC2	i	i	26	-56	95*	53*
COC(=O)C1CCN(C(=O)c2cc(-c3ccc(Cl)s3)nc3ccccc23)CC1	i	/	9	-6	-1	57*
CCN(CC)c1ccc(C=C2C(=O)OC3(CCCCC3)OC2=O)cc1	i	i	37	-20	32	24
SMILES	ANO1 activ	ANO1 block	TAAR1 ag	CRFBP-R2 block	CRFR2-BP ag	TAAR1 antag
Cc1cc(C)n(-c2nc(Nc3ccccc3C)nc(-n3nc(C)cc3C)n2)n1	/	i	39*	/	/	87*
O=C(On1c(-c2ccccc2)nc2ccccc2c1=O)c1ccco1	i	100*	1	-2	1	-3
COc1ccccc1-c1noc(CCC(=O)N2CCN(c3cc(C)ccc3C)CC2)n1	/	/	8	2	-2	56*
COc1ccccc1N1CCN(C(=O)c2cccc(S(=O)(=O)Nc3ccccc3F)c2)CC1	i	/	18	2	-3	54*
CCOC(=O)c1c(NC(=O)C(C)Sc2cccc[n+]2[O-])sc2c1CCN(Cc1ccccc1)C2 (configuration not stated)	i	i	/	7	51*	/
Cc1ccnc(NC(=O)c2ccc(COc3ccc(Cl)cc3)o2)c1	-10*	i	3	-17	0	10
O=C(CSc1nc2ccccc2c(=O)n1-c1ccc(F)cc1)NC1CCS(=O)(=O)C1 (configuration not stated)	i	/	0	5	1	10
CC1(c2ccc([N+](=O)[O-])c(CS(=O)(=O)c3ccccc3)c2)OCCO1	i	i	6	14	0	8
O=C(NCCc1ccccc1)C(=S)N1CCCCC1	i	i	2	-19	-1	-10
Cc1ccc2nc(C(C)(C)C)c(Cc3ccccc3C(F)(F)F)n2c1	/	/	5	/	/	-39
CC(C)N(C(=O)Cn1cc(S(=O)(=O)CC(=O)NCc2ccc(F)cc2)c2ccccc21)C(C)C	i	i	2	-1	-1	1
CS(=O)(=O)Nc1ccc(C(=O)Nc2ccc3c(c2)OCO3)cc1	-10*	i	1	-27	-2	15
O=C(CC(NC(=O)OCc1ccccc1)C(=O)O)OCc1ccccc1 (configuration not stated)	i	i	3	2	-1	5
CCN1CCN(c2ccc(S(=O)(=O)N3CCCCC3)cc2NC(=O)CCNC(C)=O)CC1	i	/	1	12	-1	-36
Cc1ccc(-c2cc(C(=O)N3CCN(c4ncccn4)CC3)c3ccccc3n2)cc1	i	i	16	-32	0	50*
O=C(NCCc1ccc(Cl)cc1)C1CC(=O)N(CCc2ccccc2)C1 (configuration not stated)	i	i	13	-2	-3	-20
